Measurements from ChEMBL document CHEMBL4311956, “A Qualified Success: Discovery of a New Series of ATAD2 Bromodomain Inhibitors with a Novel Binding Mode Using High-Throughput Screening and Hit Qualification” (J Med Chem, 2019).
The source made the active and inactive calls. The calls are words filed in the database; no cut-off is given here.

What was measured:
[1] = biological target: T1, ATPase family AAA domain-containing protein 2 (Homo sapiens, UniProt Q6PL18); assay: Displacement of SGRG-K(Ac)-GG-K(Ac)-GLG-K(Ac)-GGAKRHRKV-biotin) from His6/FLAG-tagged TEV fused ATAD2 bromodomain (981 to 1121 residues) (unknown origin) expressed in Escherichia coli BL21(DE3) cells after 30 mins by TR-FRET assay
T1 sequence (Q6PL18 whole entry): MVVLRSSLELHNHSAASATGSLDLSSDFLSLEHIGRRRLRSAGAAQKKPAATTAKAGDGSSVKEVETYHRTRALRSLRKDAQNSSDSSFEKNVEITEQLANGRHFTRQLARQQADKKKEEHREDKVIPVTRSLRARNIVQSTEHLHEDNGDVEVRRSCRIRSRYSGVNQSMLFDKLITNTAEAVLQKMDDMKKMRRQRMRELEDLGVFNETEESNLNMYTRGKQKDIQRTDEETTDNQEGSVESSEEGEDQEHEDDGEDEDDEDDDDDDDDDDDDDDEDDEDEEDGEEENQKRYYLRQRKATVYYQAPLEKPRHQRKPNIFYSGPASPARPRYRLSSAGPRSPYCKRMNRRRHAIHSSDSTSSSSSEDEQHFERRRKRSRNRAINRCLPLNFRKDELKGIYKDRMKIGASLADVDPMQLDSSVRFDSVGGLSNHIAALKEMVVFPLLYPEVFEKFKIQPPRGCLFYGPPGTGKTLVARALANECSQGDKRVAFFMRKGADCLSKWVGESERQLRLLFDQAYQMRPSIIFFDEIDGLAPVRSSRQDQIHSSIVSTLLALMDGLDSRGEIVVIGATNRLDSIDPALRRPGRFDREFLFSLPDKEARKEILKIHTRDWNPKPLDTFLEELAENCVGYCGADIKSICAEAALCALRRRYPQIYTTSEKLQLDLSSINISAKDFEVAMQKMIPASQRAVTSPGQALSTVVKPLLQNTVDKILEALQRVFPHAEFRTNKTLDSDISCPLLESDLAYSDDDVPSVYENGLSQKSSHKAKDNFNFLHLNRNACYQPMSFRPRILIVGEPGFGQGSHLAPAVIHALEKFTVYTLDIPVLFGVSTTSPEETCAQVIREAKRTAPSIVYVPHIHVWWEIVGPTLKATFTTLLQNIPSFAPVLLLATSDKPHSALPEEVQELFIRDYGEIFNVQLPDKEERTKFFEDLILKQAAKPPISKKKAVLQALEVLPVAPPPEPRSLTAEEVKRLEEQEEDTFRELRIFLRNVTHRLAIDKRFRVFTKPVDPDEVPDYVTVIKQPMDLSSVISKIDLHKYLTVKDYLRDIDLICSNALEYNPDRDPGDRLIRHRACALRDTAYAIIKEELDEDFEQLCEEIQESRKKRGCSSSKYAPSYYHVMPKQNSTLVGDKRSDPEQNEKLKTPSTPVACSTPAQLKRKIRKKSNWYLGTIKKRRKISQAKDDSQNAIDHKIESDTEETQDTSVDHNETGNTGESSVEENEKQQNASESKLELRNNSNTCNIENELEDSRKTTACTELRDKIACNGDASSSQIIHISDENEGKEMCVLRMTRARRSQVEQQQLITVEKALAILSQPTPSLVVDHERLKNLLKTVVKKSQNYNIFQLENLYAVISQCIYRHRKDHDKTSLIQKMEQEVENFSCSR

[2] = biological target: Bromodomain-containing protein 4 (Homo sapiens, UniProt O60885, Y390A); assay: Displacement of Alexa Fluor 647 labelled ligand from His6-tagged BRD4 BD1 (1 to 477 residues)/BD2 Y390A mutant (unknown origin) after 30 mins by TR-FRET assay
How it was run: (§1)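 BET selectivity by TR-FRET fluoroligand displacement. Uses tandem BET bromodomain constructs carrying a mutation in the non-assayed bromodomain.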

[3] = biological target: T1, ATPase family AAA domain-containing protein 2; assay: Inhibition of ATAD2 bromodomain in human HUT78 chromatin lysate after 2 hrs by bromosphere competition binding assay
How it was run: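 Bromosphere chemoproteomic assay. Measures competitive inhibition of binding of endogenous full-length ATAD2 from Hut-78 cells.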

[4] = biological target: T2, ATPase family AAA domain-containing protein 2 (Homo sapiens) (UniProt Q6PL18); assay: Binding affinity to 15N-labelled ATAD2 (981 to 1108 residues) (unknown origin) at 100 uM by 1H-15N HSQC NMR analysis
T2 sequence (whole entry): T1 sequence (Q6PL18 whole entry)
How it was run: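 15N–1H HSQC spectra of labelled ATAD2 bromodomain recorded with and without compound at 100 μM. Binding is judged from spectral changes.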

[5] = biological target: T2, ATPase family AAA domain-containing protein 2 (Homo sapiens); assay: Displacement of SGRG-K(Ac)-GG-K(Ac)-GLG-K(Ac)-GGAKRHRKV-biotin) from His6/FLAG-tagged TEV fused ATAD2 bromodomain (981 to 1121 residues) (unknown origin) expressed in Escherichia coli BL21(DE3) cells at 10 uM after 30 mins by TR-FRET assay relative to control
[6] = biological target: Bromodomain-containing protein 4 (Homo sapiens, UniProt O60885, Y97A); assay: Displacement of Alexa Fluor 647 labelled ligand from His6-tagged BRD4 BD2 (1 to 477 residues)/BD1 Y97A mutant (unknown origin) after 30 mins by TR-FRET assay; how it was run: as §1
[7] = biological target: T1, ATPase family AAA domain-containing protein 2; assay: (§2) Binding affinity to His6/FLAG-tagged TEV fused ATAD2 bromodomain (950 to 1148 residues) (unknown origin) expressed in Escherichia coli BL21(DE3) cells by surface plasmon resonance
How it was run: (§3)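 SPR screen of concentration–response up to 100 μM. Wild-type ATAD2 and a Y1021A/N1064A mutant lacking the acetyl-lysine binding motif were run in parallel. Hits were classed as binding, nonbinding or linear binding (nonsaturating response, calculated Kd above the top concentration).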

[8] = biological target: T2, ATPase family AAA domain-containing protein 2 (Homo sapiens); assay: as §2; how it was run: as §3
[9] = biological target: T2, ATPase family AAA domain-containing protein 2 (Homo sapiens); assay: Displacement of SGRG-K(Ac)-GG-K(Ac)-GLG-K(Ac)-GGAKRHRKV-biotin) from His6/FLAG-tagged TEV fused ATAD2 bromodomain (981 to 1121 residues) (unknown origin) expressed in Escherichia coli BL21(DE3) cells at 100 to 300 uM after 30 mins by TR-FRET assay relative to control

SMILES	IC50 [1] [µM]	IC50 [2] [µM]	IC50 [3] [µM]	Activity [4]	inhibition [5] [%]	IC50 [6] [µM]	Kd [7] [µM]	pIC50 [1]	Activity [8]	Activity [9] [%]
CCC(=O)Nc1ccc(C#N)c(S(=O)(=O)N2CCCCC2)c1	> 1000									
Cc1[nH]c(=O)c(C#N)c(C)c1CCC(=O)Nc1ccc(Cl)c(S(=O)(=O)N2CCCCC2)c1	1.26	> 50.1	15.8	Active	77	> 50.1	6.31			
Cc1ccccc1C(=O)NCC(=O)Nc1ccc(C)c(S(=O)(=O)N2CCCCCC2)c1	12.6	> 50.1	39.8	Active	39	> 50.1	31.6			
CC1(C2CC2)NC(=O)N(CC(=O)Nc2ccc(Cl)c(S(=O)(=O)N3CCCCC3)c2)C1=O (stereo in doubt; 18)		10				31.6		5.9		
CC1(C2CC2)NC(=O)N(CC(=O)Nc2ccc(C(F)(F)F)c(S(=O)(=O)N3CCCCC3)c2)C1=O (racemic)	10	> 50.1				25.1				
Cc1ccc(NC(=O)CN2C(=O)NC(C)(C3CC3)C2=O)cc1S(=O)(=O)N1CCCCC1 (centres undefined)	12.6	> 50.1		Active	52	> 50.1	20			
O=C(CCNC1=NS(=O)(=O)c2ccccc21)Nc1ccc(Cl)c(S(=O)(=O)N2CCCC2)c1	10	> 50.1		Active	47	> 50.1	15.8			
O=C(CN1C(=O)NC(CCc2ccccc2)C1=O)Nc1ccc(Cl)c(S(=O)(=O)N2CCCCC2)c1 (centres undefined)	3.16	> 50.1		Active	48	> 50.1			Active	
CCC(=O)Nc1ccc(OC)c(S(=O)(=O)N2CCCCC2)c1	> 1000									
CCC(=O)Nc1ccc(Cl)c(S(=O)(=O)N2CCCCC2)c1	79.4									45 to 55
CCC(=O)Nc1ccc(Br)c(S(=O)(=O)N2CCCCC2)c1	15.8									
CC1(C2CC2)NC(=O)N(CC(=O)Nc2ccc(Cl)c(S(=O)(=O)N3CCCCC3)c2)C1=O (racemic) [listing 1 of 2 here]	1.26	> 50.1	15.8			50.1	2			
CC1(C2CC2)NC(=O)N(CC(=O)Nc2cccc(S(=O)(=O)N3CCCCC3)c2)C1=O (racemic)	> 100	> 50.1				31.6				
COc1ccc(NC(=O)CN2C(=O)NC(C)(C3CC3)C2=O)cc1S(=O)(=O)N1CCCCC1 (racemic)	> 100	> 50.1				> 50.1				
CC1(C2CC2)NC(=O)N(CC(=O)Nc2ccc(Cl)c(S(=O)(=O)N3CCCCC3)c2)C1=O (racemic) [listing 2 of 2 here]				Active	79					
CSCCC1NC(=O)N(CC(=O)Nc2ccc(Cl)c(S(=O)(=O)N3CCOCC3)c2)C1=O (centres undefined)	10	> 50.1		Active	30 to 40	> 50.1	15.8			

SMILES	IC50 [1] [µM]	IC50 [2] [µM]	IC50 [3] [µM]	Activity [4]	inhibition [5] [%]	IC50 [6] [µM]	Kd [7] [µM]	pIC50 [1]	Activity [8]	Activity [9] [%]
CCC(=O)Nc1ccc(F)c(S(=O)(=O)N2CCCCC2)c1	> 1000									
Cc1ccc(NC(=O)CN2C(=O)NC(C)(C)C2=O)cc1S(=O)(=O)N1CCCCCC1	10	> 50.1		Active	58	> 50.1	7.94			
O=C(CNC(=O)C1CCCCC1)Nc1ccc(Cl)c(S(=O)(=O)N2CCCCC2)c1	> 100	> 50.1		Active	29	> 50.1			Active	
CC1(C2CC2)NC(=O)N(CC(=O)Nc2ccc(Cl)c(S(=O)(=O)N3CCCCC3)c2)C1=O (stereo in doubt; 19)		> 50.1				> 50.1		5.9		
Cc1ccc(C2(C)NC(=O)N(CC(=O)Nc3ccc(C)c(S(=O)(=O)N4CCCCC4)c3)C2=O)cc1 (centres undefined)	10	5.01		Active	33	> 50.1	12.6			
Cc1ccc(NC(=O)CN2C(=O)NC(Cc3ccccc3)C2=O)cc1S(=O)(=O)N1CCCCC1 (centres undefined)	> 100	> 50.1		Active	18	> 50.1			Active	
CCC(=O)Nc1ccc(O)c(S(=O)(=O)N2CCCCC2)c1	> 1000									
Cc1ccc(NC(=O)CN2C(=O)NC3(CCc4ccccc43)C2=O)cc1S(=O)(=O)N1CCCCC1 (centres undefined)	7.94	> 50.1		Active	61	> 50.1	15.8			
O=C(CCNC(=O)c1ccccc1)Nc1ccc(Cl)c(S(=O)(=O)N2CCCCC2)c1	> 100	> 50.1		Active	27	39.8	50.1			
CCN(CC)S(=O)(=O)c1cc(NC(=O)CN2C(=O)NC(C)(c3ccccc3)C2=O)ccc1C (centres undefined)	31.6	> 501		Active	29	39.8	50.1			
CCC(=O)Nc1ccc(C(F)(F)F)c(S(=O)(=O)N2CCCCC2)c1	> 1000									
CN(C)S(=O)(=O)c1cc(NC(=O)CN2C(=O)NC3(CCCc4ccccc43)C2=O)ccc1Cl (centres undefined)	5.01	> 50.1		Active	52	> 50.1	7.94			
Cc1ccc(NC(=O)CN2C(=O)CN(C)C2=O)cc1S(=O)(=O)N1CCCCC1	50.1	> 501		Active	30	> 501	50.1			
CCC(=O)Nc1ccc(CC)c(S(=O)(=O)N2CCCCC2)c1	> 1000									
CCC(=O)Nc1ccc(N)c(S(=O)(=O)N2CCCCC2)c1	> 1000									
